What was measured:
[1] = Inhibitory effect on HIV-1 RT activity using template primer,poly (rC)-oligo (dG)
[2] = target: HIV-1 RT (reverse transcriptase); assay: Inhibitory effect on HIV-1 RT activity using template primer,poly (rA)-oligo (dT)
Outline: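 Recombinant HIV-1 reverse transcriptase with poly(rA)-oligo(dT) as template-primer; IC50 is the 50% inhibition concentration, given as the mean of at least two separate experiments.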

Row | SMILES | IC50 [1] [µM] | IC50 [2] [µM]
1 | CCCN(C)C(=O)Oc1nsnc1-c1c(Cl)cccc1Cl [Methyl-propyl-carbamic acid 4-(2,6-dichloro-phenyl)-[1,2,5]thiadiazol-3-yl ester] | 0.8 | 5.8
2 | CC(=O)c1ccc(C)cc1N[C@H](C(N)=O)c1c(Cl)cccc1Cl |  | 16
3 | CCN(C)C(=O)Oc1nsnc1-c1c(Cl)cccc1Cl [Ethyl-methyl-carbamic acid 4-(2,6-dichloro-phenyl)-[1,2,5]thiadiazol-3-yl ester] | 0.3 | 3.4
4 | CCCCN(C)C(=O)Oc1nsnc1-c1c(Cl)cccc1Cl [Butyl-methyl-carbamic acid 4-(2,6-dichloro-phenyl)-[1,2,5]thiadiazol-3-yl ester] |  | 12

— BindingDB's records for doi:10.1021/jm00012a002 (Tosoh, 1995)
